Rows were chosen to be rich in hits. Some 3.9% of all compounds tested hit in one or more screens of this group.
HTR2A ag – mouse HTR2A agonism via beta-arrestin recruitment; P35363; CHO-K1 mHTR2A beta-arrestin complementation, luminescence; percent of 30 µM serotonin response; activation, % at 7.6 µM; 360,000 compounds, 0.66% hits; AID 624169;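 active = activation above a run cutoff, the mean activation of all tested compounds plus 3 SD, cut at about 14% in these data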;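 also: 0% = plate median of compound wells and 100% = 30 µM serotonin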
TAAR1 ag – human TAAR1 agonism; Q96RJ0; CHO RD-HGA16 TAAR1, Fluo-8 calcium fluorescence; vehicle wells 0%, saturating PEA agonist 100%; activation, % at 3 µM; 360,000 compounds, 0.99% hits; AID 624467;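 active = activation above the mean activation of all test compounds in the run plus 3 SD, cut at about 38% in these data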
Target sequence (Q96RJ0 whole entry, looked up): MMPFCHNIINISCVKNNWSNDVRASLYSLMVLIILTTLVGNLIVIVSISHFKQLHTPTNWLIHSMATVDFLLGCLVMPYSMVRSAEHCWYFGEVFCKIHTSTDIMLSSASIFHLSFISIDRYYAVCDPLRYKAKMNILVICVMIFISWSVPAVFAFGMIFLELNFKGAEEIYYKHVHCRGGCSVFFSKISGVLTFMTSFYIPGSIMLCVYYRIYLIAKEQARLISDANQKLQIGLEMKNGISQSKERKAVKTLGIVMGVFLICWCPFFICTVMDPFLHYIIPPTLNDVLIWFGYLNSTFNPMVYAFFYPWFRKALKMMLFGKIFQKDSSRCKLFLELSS
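Test system: RD-HGA16 (CHO) cells co-expressing Gα16 and hTAAR1; dosing: one-point dosing at 3 µM (nominal); timing: 17-24 h seeding, 75 min 37 °C dye, 30 min RT; signal: kinetic Fluo-8 calcium fluorescence; read-out basis: % activation relative to PEA EC100 response; controls: DMSO and PEA EC100; replicates: n 1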
CHRM1 agonist – agonists of human M1 muscarinic receptor. P11229. CHO-K1 hM1, Fluo-8 calcium fluorescence, agonist mode; 0% DMSO, 100% acetylcholine EC100. activation, % at 3 µM. 360,000 compounds, 0.33% hits. AID 588814;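 active = activation above the run's mean compound activation plus 3 SD, cut at about 16% in these data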;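 also: peak over basal fluorescence ratio within a 140 s kinetic read after compound addition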
CHRM1 antagonist – human CHRM1 antagonism | CHO-K1 hM1, Fluo-8 calcium fluorescence, ACh EC80 antagonist | P11229 | inhibition, % at 3 µM | 360,000 compounds, 1.3% hits | AID 588852;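 active = percent inhibition above its own plate's cutoff, namely the mean of that plate's compound wells plus 3 SD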;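 also: peak over basal fluorescence ratio during 140 s after agonist addition; 0% = ACh EC80 plus DMSO and 100% = DMSO alone without agonist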
CHRM1 PAM – human CHRM1 positive allosteric modulation; CHO-K1 hM1, Fluo-8 calcium fluorescence, ACh EC20; 0% = ACh EC20, 100% = maximal ACh; activation, % at 3 µM; AID 588819; P11229; 360,000 compounds, 0.088% hits; in the data active = activation above about 19%, passing the limit was not always enough
TAAR1 antag – antagonists of human TAAR1; 360,000 compounds, 1.5% hits; CHO RD-HGA16 TAAR1, Fluo-8 calcium fluorescence, antagonist; inhibition, % at 3 µM;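 active = inhibition above a per-plate cutoff, the mean inhibition of test compounds on that plate plus 3 SD, cut at about 49% in these data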;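 also: 0% = DMSO plus EC80 beta-PEA response and 100% = DMSO alone without agonist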
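System: CHO RD-HGA16 cells bearing hTAAR1. Reagent: EC80 β-phenethylamine stimulus. Schedule: seeding 17-24 h prior, 75-min 37 °C, 30-min RT dye loading. Signal: Fluo-8 intracellular calcium dye fluorescence, real-time kinetic reads. Read-out: % inhibition from peak post-agonist over basal fluorescence ratio. Benchmarks: vehicle wells and EC80 agonist wells. Replicates: n of 1.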
* = called active by the depositor; nt = no result shown.

SMILES | HTR2A ag | TAAR1 ag | CHRM1 agonist | CHRM1 antagonist | CHRM1 PAM | TAAR1 antag
C=CCc1cccc2cc(C(=O)NCc3cccnc3)c(=O)oc12 | -4 | -2 | -15 | 36* | -33 | -6
N#Cc1ccccc1OCC(=O)Nc1cccc(S(=O)(=O)N2CCCCCC2)c1 | -6 | 11 | -1 | 18 | -12 | 53*
O=C(Nc1ccc(-c2csc(Nc3ccccc3)n2)cc1)c1cccc(C(F)(F)F)c1 | -1 | 5 | -7 | 8 | -4 | 52*
O=C(CCC(=O)N1CCOCC1)NCCc1ccc(Cl)cc1Cl | 0 | 4 | -2 | -5 | 5 | -16
CN(Cc1cccs1)c1nc(-c2cccnc2)nc2ccccc12 | -2 | 5 | -8 | 35* | -19 | 24
CCC(NC(=O)c1cc(COc2cc(C)c(Cl)c(C)c2)on1)c1ccncc1 (stereo not drawn) | -4 | 43* | 13 | 12 | 5 | 35
COc1ccc(OCc2nnc(SCC(=O)N(C)Cc3ccccc3)n2N)cc1 | 1 | 0 | -1 | -13 | 13 | -9
O=C(O)CCCCN1C(=O)C=CC1=O | nt | 1 | nt | nt | nt | -17
CCN(CC)CCNC(=O)c1ccc(NC(=O)c2c(C)nn(-c3ccc(F)cc3)c2Cl)cc1 | -12 | 4 | -10 | 101* | -33 | 27
CC(CCc1ccccc1)NC(=O)c1ccc(-n2cncn2)c([N+](=O)[O-])c1 (stereo not drawn) | 3 | 1 | -2 | 22 | -7 | -6
CCN(CC)c1ccc2cc(-c3nc4ccccc4n3C)c(=O)oc2c1 | -1 | 28 | 15 | 5 | -8 | 55*
COc1ccc(C(=O)NCN2CCN(c3ccccc3)CC2)cc1OC | -4 | 3 | -2 | -8 | 9 | 10
COc1ccc(C(CNc2ncnc3sc(C)c(C)c23)N(C)C)cc1 (stereo not drawn) | -9 | 5 | -12 | 23* | -28 | -20
CC1=C(C(=O)Nc2cc(C(=O)N(C)Cc3ccccc3)ccc2C)SCCO1 | -8 | 0 | -3 | -1 | 0 | -15
CNCCCCOc1ccccc1-c1ccccc1 | 10 | 5 | -8 | 37* | -23 | -8
COc1ccccc1N(C)S(=O)(=O)c1ccc(C(=O)NCc2ccccc2CN2CCCC2)cc1 | -9 | 15 | -6 | 36* | -14 | 19
COc1ccccc1CNCC(O)(c1ccc(F)cc1)c1ccc(F)cc1 | -10 | 3 | -6 | -4 | 3 | 8
CN(C)S(=O)(=O)c1cccc(NC(=O)C2Cc3ccccc3CN2C(=O)c2ccco2)c1 (stereo not drawn) | -5 | 1 | -7 | -11 | 11 | -6
CNc1c(C(=O)O)ccc2c1C(=O)c1ccccc1C2=O | -2 | 3 | -10 | 6 | -9 | -6
CCCc1nc(Cl)c(C#N)c2c1CCCC2 | 0 | -2 | 22* | -12 | -1 | -2
O=C(COC(=O)c1cc([N+](=O)[O-])ccc1N1CCOCC1)Nc1cccc(F)c1 | 1 | 7 | 5 | 3 | 14 | 0
O=C(CC1SC(=Nc2ccccc2)N(CCO)C1=O)Nc1ccccc1 (stereo not drawn) | 3 | 3 | -4 | 10 | 6 | 6
Cc1cc(C(=O)CSc2nnnn2-c2ccccc2)c(C)n1CC1CCCO1 (stereo not drawn) | 2 | 4 | 0 | 5 | 1 | 3
CCC1CCCCN1CCNC(=O)C1CCN(S(=O)(=O)c2c(C)noc2C)CC1 (stereo not drawn) | 2 | 3 | -7 | 48* | -24 | -2
O=C(NCCc1ccccc1)C(=O)NCC1OCCN1S(=O)(=O)c1ccc(Cl)cc1 (stereo not drawn) | 6 | 14 | -1 | -4 | 2 | -5
SMILES | HTR2A ag | TAAR1 ag | CHRM1 agonist | CHRM1 antagonist | CHRM1 PAM | TAAR1 antag
OC(CCN1CCC2CCC(C2)C1)c1ccc(Br)cc1 (stereo not drawn) | -6 | 2 | -5 | 37* | -25 | -6
COc1cccc(/C=N/NC(=O)c2ccc(OCc3cccc(Br)c3)cc2)c1 | -1 | 0 | -3 | -5 | 3 | 52*
CCOC(=O)C1CCCN(C2CC(=O)N(c3cccc(C)c3)C2=O)C1 (stereo not drawn) | 9 | 36 | 47* | 23 | -23 | 15
c1ccc(-c2nnc(N3CCN(c4ccccn4)CC3)c3ccccc23)cc1 | 9 | 4 | -3 | 48* | -18 | 50*
Cc1nc2sccn2c(=O)c1S(=O)(=O)NCc1ccccc1Cl | 0 | 3 | -9 | -1 | 3 | -16
O=S(=O)(NC1CCN(Cc2ccccc2)CC1)c1ccc2ccccc2c1 | -3 | 9 | -6 | 5 | -9 | 12
O=S(=O)(Nc1ccc(-c2nc3cccnc3s2)cc1)c1cccs1 | 14 | 2 | 1 | -12 | 15 | -5
CCCCCCCCN1C(=O)[C@@H](CC(=O)N2CCN(C(=O)C3CC3)CC2)C[C@@]2(C(=O)OC)C1=C[C@H](C(C)(C)C)O[C@@H]2C | nt | -3 | nt | nt | nt | -25
COc1ccc(/C=C/C(=O)c2ccc(NC(=O)c3cccs3)cc2)cc1OC | 1 | 43* | 0 | -4 | 3 | 53*
COc1cccc(NC(=O)CN(C)CC(=O)NCC(=O)Nc2ccc(F)cc2)c1 | -4 | 16 | -2 | -4 | 7 | -9
O=C1C/C(=C/NCc2ccccc2)C(=O)N1 | -1 | 7 | -2 | -29 | 1 | -8
Cc1cc(C(=O)N[C@H](c2ccccc2)[C@@]2(C)C[C@@H]2[C@@H](C)C(=O)Nc2ccc3ccccc3c2)no1 | -2 | 21 | 1 | 7 | -4 | 53*
CSc1nnc2ccc(-c3cccs3)nn12 | 2 | 2 | -4 | -10 | 7 | -4
NC(=O)c1ccsc1NC(=O)COC(=O)/C=C/c1ccc([N+](=O)[O-])cc1 | 0 | 8 | 2 | 7 | -8 | 36
O=C(COc1ccccc1-c1ccccc1)Nc1ccc(S(=O)(=O)NCc2ccco2)cc1 | 0 | 9 | 0 | 11 | 0 | 61*
O=C(COc1ccc(S(=O)(=O)NC2CCCCC2)cc1)N1CCN(c2cccc(Cl)c2)CC1 | 1 | 13 | -5 | 26* | -18 | 9
O=C(CN(Cc1ccc(Cl)cc1)S(=O)(=O)c1ccccc1)NCC1CCCO1 (stereo not drawn) | 4 | 2 | -4 | -3 | 3 | -26
Cc1cc(C)cc(NC(=O)c2ccc(CSc3nnc(C)s3)cc2)c1 | -3 | 13 | 0 | 36* | -12 | 66*

Screens (PubChem)
